# Measured values from ChEMBL document CHEMBL2034857, “Discovery of the macrocycle (9E)-15-(2-(pyrrolidin-1-yl)ethoxy)-7,12,25-trioxa-19,21,24-triaza-tetracyclo[18.3.1.1(2,5).1(14,18)]hexacosa-1(24),2,4,9,14(26),15,17,20,22-nonaene (SB1578), a potent inhibitor of janus kinase 2/fms-like tyrosine kinase-3 (JAK2/FLT3) for the treatment of rheumatoid …” (J Med Chem, 2012).
# Tests used:
# Mus musculus [1] = test: Antiarthritic activity in B10/R3 mouse immunized with bovine type2 collagen in Freund's complete adjuvant assessed as inhibition of increase in clinical arthritic scores at 0.1 mg/kg, po administered bid for 10 days measured for 10 days; format: functional; settings: B10/R3, 240 h
# [2] = Thermodynamic solubility of the compound at pH 7; format: physicochemical; settings: buffer, read-out: Therm_solubility
# Outline: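 The citrate salt (~5 mg) was made up at 5 mg/mL in pH-buffered solution, in triplicate. It was shaken 24 h at 600 rpm at room temperature, filtered (0.4 μm) and the final pH recorded. The filtrate was diluted in acetonitrile/water (1:1), centrifuged and quantified by HPLC-UV. Two determinations were made on two different batches.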
# [3] = Selectivity ratio of IC50 for recombinant JAK1 to IC50 for recombinant JAK2
# [4] = Selectivity ratio of IC50 for recombinant CDK2 to IC50 for recombinant JAK2
# [5] = Selectivity ratio of IC50 for recombinant JAK3 to IC50 for recombinant JAK2
# Mus musculus [6] = test: Antiarthritic activity in po dosed B10/R3 mouse immunized with bovine type2 collagen in Freund's complete adjuvant assessed as inhibition of increase in clinical arthritic scores administered bid for 10 days measured for 10 days; format: functional, organism-based
smiles,measurement,setting,value
C[C@@H]1C[C@H]2[C@@H]3CCC4=CC(=O)C=C[C@]4(C)[C@@]3(F)[C@@H](O)C[C@]2(C)[C@@]1(O)C(=O)CO [DEXAMETHASONE],inhibition in vivo at 0.1 mg/kg,Mus musculus [1],63%
C1=C/COCc2cc(ccc2OCCN2CCCC2)Nc2nccc(n2)-c2cccc(c2)COC/1 [PACRITINIB],solubility thermodynamic,[2],150 µg/mL
C1=C/COCc2cc(ccc2OCCN2CCCC2)Nc2nccc(n2)-c2ccc(o2)COC/1 (mixture of isomers),Ratio IC50,[3],58
same,Ratio IC50,[4],152
same,Ratio IC50,[5],93
same,inhibition,Mus musculus [6],Dose-dependent effect
